Measured values: ChEMBL document CHEMBL3244382, “Structural requirements for antileukemic activity among the naturally occurring and semisynthetic maytansinoids” (J Med Chem, 1978)
≈ marks a conversion by molar mass, not a printed value. Calls of active or inactive are those of the source.

Key:
Mus musculus [1] = assay: Toxicity in PS mouse allografted with mouse P388 cells assessed as change in body weight at 0.2 ug/kg relative to control; format: organism-based; details: in vivo, 0.0002 mg/kg
How it was run: (§1)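 PS (P388 leukemia) mice, six per dose group. Toxicity read as the difference in grams between the weights of treated and control animals.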

P388 [2] = assay: Antitumor activity against mouse P388 cells allografted in PS mouse assessed as median survival time at 0.1 ug/kg relative to control; format: functional
How it was run: (§2)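 P388 leukemia (PS) in mice, six mice started per dose group. Read-out is T/C: median survival time of the treated group divided by that of the untreated control group, expressed as a percent. The NIH protocol counts a compound as active when T/C > 125%.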

P388 [3] = assay: Antitumor activity against mouse P388 cells allografted in PS mouse assessed as median survival time at 0.8 ug/kg relative to control; format: functional; how it was run: as §2
Mus musculus [4] = assay: Toxicity in PS mouse allografted with mouse P388 cells assessed as survival at 0.8 ug/kg after 4 days; format: organism-based; details: in vivo, 0.0008 mg/kg, 96 h
How it was run: (§3)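 PS (P388) leukemic mice, six started per dose group. Toxicity scored as survivors on the toxicity day over the number of mice started. The toxicity day is normally 4 days after the first injection.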

Mus musculus [5] = assay: Toxicity in PS mouse allografted with mouse P388 cells assessed as change in body weight at 50 ug/kg relative to control; format: organism-based; details: in vivo, 0.05 mg/kg
How it was run: (§4)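 P388 (PS) leukemia in mice, 6 mice per dose group. Weight change is the difference in grams between treated and control animals. Survivors are recorded on toxicity day, normally 4 days after the first injection.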

Mus musculus [6] = assay: Toxicity in PS mouse allografted with mouse P388 cells assessed as change in body weight at 1.6 ug/kg relative to control; format: organism-based; details: in vivo, 0.0016 mg/kg; how it was run: as §4
Mus musculus [7] = assay: Toxicity in PS mouse allografted with mouse P388 cells assessed as survival at 25 ug/kg after 4 days; format: organism-based; details: in vivo, 0.025 mg/kg, 96 h; how it was run: as §3
Mus musculus [8] = assay: Toxicity in PS mouse allografted with mouse P388 cells assessed as survival at 12.5 ug/kg after 4 days; format: organism-based; details: in vivo, 0.0125 mg/kg, 96 h; how it was run: as §3
Mus musculus [9] = assay: Toxicity in PS mouse allografted with mouse P388 cells assessed as change in body weight at 25 ug/kg relative to control; format: organism-based; details: in vivo, 0.025 mg/kg; how it was run: as §4
Mus musculus [10] = assay: Toxicity in PS mouse allografted with mouse P388 cells assessed as survival at 0.1 ug/kg after 4 days; format: organism-based; details: in vivo, 0.0001 mg/kg, 96 h; how it was run: as §3
Mus musculus [11] = assay: Toxicity in PS mouse allografted with mouse P388 cells assessed as change in body weight at 0.1 ug/kg relative to control; format: organism-based; details: in vivo, 0.0001 mg/kg; how it was run: as §1
Mus musculus [12] = assay: Toxicity in PS mouse allografted with mouse P388 cells assessed as survival at 0.4 ug/kg after 4 days; format: organism-based; details: in vivo, 0.0004 mg/kg, 96 h; how it was run: as §3
P388 [13] = assay: Antitumor activity against mouse P388 cells allografted in PS mouse assessed as median survival time at 1.6 ug/kg relative to control; format: functional; how it was run: as §2
Mus musculus [14] = assay: Toxicity in PS mouse allografted with mouse P388 cells assessed as change in body weight at 0.4 ug/kg relative to control; format: organism-based; details: in vivo, 0.0004 mg/kg; how it was run: as §1
P388 [15] = assay: Antitumor activity against mouse P388 cells allografted in PS mouse assessed as median survival time at 12.5 ug/kg relative to control; format: functional; how it was run: as §2
Mus musculus [16] = assay: Toxicity in PS mouse allografted with mouse P388 cells assessed as survival at 0.2 ug/kg after 4 days; format: organism-based; details: in vivo, 0.0002 mg/kg, 96 h; how it was run: as §3
Mus musculus [17] = assay: Toxicity in PS mouse allografted with mouse P388 cells assessed as change in body weight at 12.5 ug/kg relative to control; format: organism-based; details: in vivo, 0.0125 mg/kg; how it was run: as §4
Mus musculus [18] = assay: Toxicity in PS mouse allografted with mouse P388 cells assessed as survival at 50 ug/kg after 4 days; format: organism-based; details: in vivo, 0.05 mg/kg, 96 h; how it was run: as §3
Mus musculus [19] = assay: Toxicity in PS mouse allografted with mouse P388 cells assessed as survival at 1.6 ug/kg after 4 days; format: organism-based; details: in vivo, 0.0016 mg/kg, 96 h; how it was run: as §3
P388 [20] = assay: Antitumor activity against mouse P388 cells allografted in PS mouse assessed as median survival time at 6.2 ug/kg relative to control; format: functional; how it was run: as §2
Paracentrotus lividus = assay: Antimitotic activity against sea urchin eggs assessed as drug level causing inhibition of mitosis; format: functional; details: Egg
KB = assay: Cytotoxicity against human KB cells; format: functional; details: read-out: ED50 (the source's name)
Mus musculus [21] = assay: Toxicity in PS mouse allografted with mouse P388 cells assessed as change in body weight at 3.1 ug/kg relative to control; format: organism-based; details: in vivo, 0.0031 mg/kg; how it was run: as §4
Mus musculus [22] = assay: Toxicity in PS mouse allografted with mouse P388 cells assessed as change in body weight at 0.8 ug/kg relative to control; format: organism-based; details: in vivo, 0.0008 mg/kg; how it was run: as §1
Mus musculus [23] = assay: Toxicity in PS mouse allografted with mouse P388 cells assessed as survival at 6.2 ug/kg after 4 days; format: organism-based; details: in vivo, 0.0062 mg/kg, 96 h; how it was run: as §3
P388 [24] = assay: Antitumor activity against mouse P388 cells allografted in PS mouse assessed as median survival time at 3.1 ug/kg relative to control; format: functional; how it was run: as §2
Tubulin (Homo sapiens) = Tubulin (Homo sapiens) (UniProt P68371+Q9H4B7+P0DPH7+P68366+Q13509+Q71U36+P04350+Q3ZCM7+P07437+P68363+Q9BQE3+Q6PEY2+Q13885+Q9BVA1+Q9BUF5); assay: Inhibition of brain tubulin polymerization (unknown origin) at 37 degC by spectrophotometry
Mus musculus [25] = assay: Toxicity in PS mouse allografted with mouse P388 cells assessed as survival at 3.1 ug/kg after 4 days; format: organism-based; details: in vivo, 0.0031 mg/kg, 96 h; how it was run: as §3
Mus musculus [26] = assay: Toxicity in PS mouse allografted with mouse P388 cells assessed as change in body weight at 6.2 ug/kg relative to control; format: organism-based; details: in vivo, 0.0062 mg/kg; how it was run: as §4
P388 [27] = assay: Antitumor activity against mouse P388 cells allografted in PS mouse assessed as median survival time at 25 ug/kg relative to control; format: functional; how it was run: as §2
P388 [28] = assay: Antitumor activity against mouse P388 cells allografted in PS mouse assessed as median survival time at 0.2 ug/kg relative to control; format: functional; how it was run: as §2
P388 [29] = assay: Antitumor activity against mouse P388 cells allografted in PS mouse assessed as median survival time at 0.4 ug/kg relative to control; format: functional; how it was run: as §2
P388 [30] = assay: Antitumor activity against mouse P388 cells allografted in PS mouse assessed as median survival time at 50 ug/kg relative to control; format: functional; how it was run: as §2

| SMILES | Activity (Mus musculus [1]) [g] | T/C (P388 [2]) [%] | T/C (P388 [3]) [%] | Activity (Mus musculus [4]) | Activity (Mus musculus [5]) [g] | Activity (Mus musculus [6]) [g] | Activity (Mus musculus [7]) | Activity (Mus musculus [8]) | Activity (Mus musculus [9]) [g] | Activity (Mus musculus [10]) | Activity (Mus musculus [11]) [g] | Activity (Mus musculus [12]) | T/C (P388 [13]) [%] | Activity (Mus musculus [14]) [g] | T/C (P388 [15]) [%] | Activity (Mus musculus [16]) | Activity (Mus musculus [17]) [g] | Activity (Mus musculus [18]) | Activity (Mus musculus [19]) | T/C (P388 [20]) [%] | also measured |
| --- | --- | --- | --- | --- | --- | --- | --- | --- | --- | --- | --- | --- | --- | --- | --- | --- | --- | --- | --- | --- | --- |
| COc1cc2cc(c1Cl)N(C)C(=O)C[C@H](OC(=O)[C@H](C)N(C)C(=O)C(C)C)[C@]1(C)O[C@H]1[C@H](C)[C@@H]1C[C@@](O)(NC(=O)O1)[C@H](OC)/C=C/C=C(\C)C2 | 0.1 | 125 | 190 | Non-toxic | 0.1 | 0 | Non-toxic | Non-toxic | 0.1 | Non-toxic | 0.3 | Non-toxic | 155 | 0.4 | 120 | Non-toxic | 0.1 | Toxic | Non-toxic | 155 | Activity (Paracentrotus lividus): 1 nM; EC50 (KB): 0.0036 ng/mL (≈ 0.005 nM); Activity (Mus musculus [21]): -0.9 g; Activity (Mus musculus [22]): 0.1 g; Activity (Mus musculus [23]): Non-toxic; T/C (P388 [24]): 145%; inhibition (Tubulin (Homo sapiens)): Active; Activity (Mus musculus [25]): Non-toxic; Activity (Mus musculus [26]): -1.3 g; T/C (P388 [27]): <80%; T/C (P388 [28]): 165%; T/C (P388 [29]): 155%; T/C (P388 [30]): <80% |
| CCC(=O)N(C)[C@@H](C)C(=O)O[C@H]1CC(=O)N(C)c2cc(cc(OC)c2Cl)C/C(C)=C/C=C/[C@@H](OC)[C@@]2(O)C[C@H](OC(=O)N2)[C@@H](C)[C@@H]2O[C@@]12C | -1.1 | 137 | 145 | Non-toxic | -1.2 | -1.2 | Non-toxic | Non-toxic | -2.2 | Non-toxic | -1.1 | Non-toxic | 154 | -0.8 | 104 | Non-toxic | -1.3 | Toxic | Non-toxic | 125 | Activity (Paracentrotus lividus): 1 ×10⁻⁸ mol/L; Activity (Mus musculus [21]): -0.6 g; Activity (Mus musculus [22]): -1.1 g; Activity (Mus musculus [23]): Non-toxic; T/C (P388 [24]): 150%; inhibition (Tubulin (Homo sapiens)): Active; Activity (Mus musculus [25]): Non-toxic; Activity (Mus musculus [26]): -2.1 g; T/C (P388 [27]): <80%; T/C (P388 [28]): 120%; T/C (P388 [29]): 137%; T/C (P388 [30]): <80% |
| COc1cc2cc(c1Cl)N(C)C(=O)C[C@H](OC(=O)C(C)C)[C@]1(C)O[C@H]1[C@H](C)[C@@H]1C[C@@](O)(NC(=O)O1)[C@H](OC)/C=C/C=C(\C)C2OC(C)=O (stereo partly drawn) | -1.3 | 125 | 137 | Non-toxic | -1 | -0.7 | Non-toxic | Non-toxic | -0.9 | Non-toxic | -0.5 | Non-toxic | 162 | -0.6 | 179 | Non-toxic | -0.8 | Non-toxic | Non-toxic | 166 | Activity (Paracentrotus lividus): 1 ×10⁻⁷ mol/L; EC50 (KB): 0.0015 ng/mL (≈ 0.00216 nM); Activity (Mus musculus [21]): -0.4 g; Activity (Mus musculus [22]): -1 g; Activity (Mus musculus [23]): Non-toxic; T/C (P388 [24]): 150%; inhibition (Tubulin (Homo sapiens)): Active; Activity (Mus musculus [25]): Non-toxic; Activity (Mus musculus [26]): -0.9 g; T/C (P388 [27]): 170%; T/C (P388 [28]): 125%; T/C (P388 [29]): 133%; T/C (P388 [30]): <80% |
